The record followed here is ChEMBL document CHEMBL1123425, “Potential antitumor agents. 46. Structure-activity relationships for acridine monosubstituted derivatives of the antitumor agent N-[2-(dimethylamino)ethyl]-9-aminoacridine-4-carboxamide” (1986).

Each structure is given as a SMILES string. pIC50: −log10 of the molar value.

One assay has as its system Mus musculus. Nature of the assay: In vivo optimal i.p. dose administered on days 1, 5, and 9 after i.p. inoculation of (10E6) P388 leukemia cells.
Details: not given
The assay is classed as functional. The gist of the method:
(§1)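 Mice received 10⁶ P388 leukemia cells i.p. Drug was dissolved in 0.1 mL of 30% v/v ethanol/water and given i.p. on days 1, 5 and 9 after inoculation. The optimal dose is expressed in mg/kg per day.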
As for `CN(C)CCNC(=O)c1cccc2c(N)c3cccc(Cl)c3nc12`, the OD came to 2.6 mg/kg/day.

The molecule `CN(C)CCNC(=O)c1cccc2c(N)c3ccccc3nc12` came in with an OD of 4.5 mg/kg/day.

Take `COc1ccc2nc3c(C(=O)NCCN(C)C)cccc3c(N)c2c1`: the OD came out at 13.3 mg/kg/day.

As for `COc1cccc2nc3c(C(=O)NCCN(C)C)cccc3c(N)c12`, the OD is 45 mg/kg/day.

As for `CN(C)CCNC(=O)c1cccc2c(N)c3ccc(Cl)cc3nc12`, the OD amounted to 8.9 mg/kg/day.

For `COc1ccc2c(N)c3cccc(C(=O)NCCN(C)C)c3nc2c1`, the OD was found to be 8.9 mg/kg/day.

For `COc1cc(C(=O)NCCN(C)C)c2nc3ccccc3c(N)c2c1`, the OD is 5.9 mg/kg/day.

In turn, `Cc1cccc2nc3c(C(=O)NCCN(C)C)cccc3c(N)c12` registered an OD of 8.9 mg/kg/day.

Consider `CN(C)CCNC(=O)c1ccc(Cl)c2c(N)c3ccccc3nc12`, for which the OD came to 8.9 mg/kg/day.

Molecule `Cc1cc(C(=O)NCCN(C)C)c2nc3ccccc3c(N)c2c1` registered an OD of 30 mg/kg/day.

The molecule `CN(C)CCNC(=O)c1cc(Cl)cc2c(N)c3ccccc3nc12` came in with an OD of 20 mg/kg/day.

`COc1ccc2c(N)c3ccccc3nc2c1C(=O)NCCN(C)C`: the OD was 20 mg/kg/day.

For `COc1cccc2c(N)c3cccc(C(=O)NCCN(C)C)c3nc12`, the OD stood at 3.9 mg/kg/day.

Regarding `Cc1ccc2nc3c(C(=O)NCCN(C)C)cccc3c(N)c2c1`, the OD is 13.3 mg/kg/day.

`CN(C)CCNC(=O)c1cccc2c(N)c3c(Cl)cccc3nc12` came in with an OD of 20 mg/kg/day.

In turn, `COc1ccc(C(=O)NCCN(C)C)c2nc3ccccc3c(N)c12` showed an OD of 8.9 mg/kg/day.

Molecule `Cc1ccc2c(N)c3cccc(C(=O)NCCN(C)C)c3nc2c1` came in with an OD of 2.6 mg/kg/day.

The molecule `CN(C)CCNC(=O)c1cccc2c(N)c3cc(Cl)ccc3nc12` yielded an OD of 13.3 mg/kg/day.

With `Cc1cccc2c(N)c3cccc(C(=O)NCCN(C)C)c3nc12`, the OD was 2.6 mg/kg/day.

For a further assay, the system named is P388. In words: Evaluated in vivo against P388 leukemia cells ( percent increase in life span of treated animals over that of control groups of tumor bearing untreated animals.). The assay is classed as functional, Mus musculus.
Details: not given
Regarding `CN(C)CCNC(=O)c1cccc2c(N)c3cccc(Cl)c3nc12`, the ILS is reported as 81%.

With `COc1cc(C(=O)NCCN(C)C)c2nc3ccccc3c(N)c2c1`, the increase in life span (ILS) was 72%.

Turning to `CN(C)CCNC(=O)c1ccc(Cl)c2c(N)c3ccccc3nc12`, the ILS came to 29%.

Molecule `COc1cccc2c(N)c3cccc(C(=O)NCCN(C)C)c3nc12` gave an ILS of 81%.

`COc1ccc(C(=O)NCCN(C)C)c2nc3ccccc3c(N)c12`: the ILS was 27%.

As for `Cc1ccc2c(N)c3cccc(C(=O)NCCN(C)C)c3nc2c1`, the ILS is recorded as 20%.

As to `Cc1cccc2c(N)c3cccc(C(=O)NCCN(C)C)c3nc12`, the ILS was 107%.

In another assay the test system is HCT-8. In words: In vitro cytotoxicity against HCT-8 human colon carcinoma cells. The assay is classed as functional. Particulars: read-out: ID50 (the source's name). The gist of the method: (§2)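 Cultured L1210 murine leukemia or HCT-8 human colon carcinoma cells were incubated with drug for 70 h. ID50 is the drug concentration (nM) that reduced cell number to 50% of untreated controls.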
In the case of `CN(C)CCNC(=O)c1cccc2c(N)c3cccc(Cl)c3nc12`, the pIC50 was 7.48.

Regarding `CN(C)CCNC(=O)c1cccc2c(N)c3ccccc3nc12`, the pIC50 was 7.18.

`COc1ccc2nc3c(C(=O)NCCN(C)C)cccc3c(N)c2c1`: the pIC50 is 6.22.

Take `COc1cccc2nc3c(C(=O)NCCN(C)C)cccc3c(N)c12`: the pIC50 was 6.31.

With `CN(C)CCNC(=O)c1cccc2c(N)c3ccc(Cl)cc3nc12`, the pIC50 is 6.61.

As for `COc1cc(C(=O)NCCN(C)C)c2nc3ccccc3c(N)c2c1`, the pIC50 is 7.49.

With `Cc1cccc2nc3c(C(=O)NCCN(C)C)cccc3c(N)c12`, the pIC50 was 6.60.

Consider `CN(C)CCNC(=O)c1ccc(Cl)c2c(N)c3ccccc3nc12`, for which the pIC50 was 6.44.

Turning to `Cc1cc(C(=O)NCCN(C)C)c2nc3ccccc3c(N)c2c1`, the pIC50 was 6.37.

`CN(C)CCNC(=O)c1cc(Cl)cc2c(N)c3ccccc3nc12`: the pIC50 was 6.49.

Regarding `COc1ccc2c(N)c3ccccc3nc2c1C(=O)NCCN(C)C`, the pIC50 is 6.11.

On to `COc1cccc2c(N)c3cccc(C(=O)NCCN(C)C)c3nc12`, for which the pIC50 is 7.05.

For the molecule `Cc1ccc2nc3c(C(=O)NCCN(C)C)cccc3c(N)c2c1`, the pIC50 was 6.31.

On to `CN(C)CCNC(=O)c1cccc2c(N)c3c(Cl)cccc3nc12`, for which the pIC50 is 6.44.

On to `COc1ccc(C(=O)NCCN(C)C)c2nc3ccccc3c(N)c12`, for which the pIC50 was 7.72.

Consider `Cc1ccc2c(N)c3cccc(C(=O)NCCN(C)C)c3nc2c1`, for which the pIC50 was 6.92.

With `CN(C)CCNC(=O)c1cccc2c(N)c3cc(Cl)ccc3nc12`, the pIC50 was 6.31.

Take `Cc1cccc2c(N)c3cccc(C(=O)NCCN(C)C)c3nc12`: the pIC50 was 7.96.

For a further assay, the system named is L1210. In words: In vitro cytotoxicity against L1210 leukemia cells. To be noted: Mus musculus, read-out: ID50 (the source's name). Type of assay: functional. The gist of the method: as §2
As to `CN(C)CCNC(=O)c1cccc2c(N)c3cccc(Cl)c3nc12`, the pIC50 was 8.54.

Turning to `COc1ccc2nc3c(C(=O)NCCN(C)C)cccc3c(N)c2c1`, the pIC50 was 6.17.

Take `COc1cccc2nc3c(C(=O)NCCN(C)C)cccc3c(N)c12`: the pIC50 was 6.66.

`CN(C)CCNC(=O)c1cccc2c(N)c3ccc(Cl)cc3nc12`: the pIC50 is 6.98.

Take `COc1cc(C(=O)NCCN(C)C)c2nc3ccccc3c(N)c2c1`: the pIC50 was 8.54.

In the case of `Cc1cccc2nc3c(C(=O)NCCN(C)C)cccc3c(N)c12`, the pIC50 is 6.47.

Regarding `CN(C)CCNC(=O)c1ccc(Cl)c2c(N)c3ccccc3nc12`, the pIC50 was 8.32.

As to `Cc1cc(C(=O)NCCN(C)C)c2nc3ccccc3c(N)c2c1`, the pIC50 was 6.23.

In the case of `CN(C)CCNC(=O)c1cc(Cl)cc2c(N)c3ccccc3nc12`, the pIC50 was 6.52.

Regarding `COc1ccc2c(N)c3ccccc3nc2c1C(=O)NCCN(C)C`, the pIC50 was 6.52.

Turning to `COc1cccc2c(N)c3cccc(C(=O)NCCN(C)C)c3nc12`, the pIC50 was 8.37.

With `CN(C)CCNC(=O)c1cccc2c(N)c3c(Cl)cccc3nc12`, the pIC50 is 6.60.

`COc1ccc(C(=O)NCCN(C)C)c2nc3ccccc3c(N)c12`: the pIC50 is 9.26.

As to `CN(C)CCNC(=O)c1cccc2c(N)c3cc(Cl)ccc3nc12`, the pIC50 is 6.14.

Take `Cc1cccc2c(N)c3cccc(C(=O)NCCN(C)C)c3nc12`: the pIC50 was 9.33.

For the next assay, the system named is P388. In words: Evaluated in vivo against P388 leukemia cells ( percent increase in life span of treated animals over that of control groups of tumor bearing untreated animals.); k = no activity at all dose levels up to acutely toxic ones. Type of assay: functional, organism-based. Particulars: Mus musculus. Put shortly:
as §1
For `COc1ccc2nc3c(C(=O)NCCN(C)C)cccc3c(N)c2c1`, the ILS result is “No activity”.

For `COc1cccc2nc3c(C(=O)NCCN(C)C)cccc3c(N)c12`, the ILS result is “No activity”.

Turning to `CN(C)CCNC(=O)c1cccc2c(N)c3ccc(Cl)cc3nc12`, the ILS result is “No activity”.

For the molecule `COc1ccc2c(N)c3cccc(C(=O)NCCN(C)C)c3nc2c1`, the ILS entry was “No activity”.

With `Cc1cccc2nc3c(C(=O)NCCN(C)C)cccc3c(N)c12`, the ILS result is “No activity”.

Consider `Cc1cc(C(=O)NCCN(C)C)c2nc3ccccc3c(N)c2c1`, for which the ILS result was “No activity”.

Turning to `CN(C)CCNC(=O)c1cc(Cl)cc2c(N)c3ccccc3nc12`, the ILS entry was “No activity”.

With `COc1ccc2c(N)c3ccccc3nc2c1C(=O)NCCN(C)C`, the ILS result was “No activity”.

In the case of `Cc1ccc2nc3c(C(=O)NCCN(C)C)cccc3c(N)c2c1`, the ILS entry was “No activity”.

With `CN(C)CCNC(=O)c1cccc2c(N)c3c(Cl)cccc3nc12`, the ILS result is “No activity”.

For the molecule `CN(C)CCNC(=O)c1cccc2c(N)c3cc(Cl)ccc3nc12`, the ILS result is “No activity”.

The next assay has as its system L1210. Nature of the assay: In vitro cytotoxicity against L1210 leukemia cells. Particulars: Mus musculus, read-out: ID50 (the source's name). Type of assay: functional. Put shortly:
as §2
`CN(C)CCNC(=O)c1cccc2c(N)c3ccccc3nc12`: the pIC50 was 7.82.

What is called ILS is how much longer treated animals lived than controls.
